# Results: ChEMBL document CHEMBL1142136, “Contribution of target gene mutations and efflux to decreased susceptibility of Salmonella enterica serovar typhimurium to fluoroquinolones and other antimicrobials” (2007)
# Key:
# Format in all cases: functional, Salmonella enterica subsp. enterica serovar Typhimurium
# [1] = system: Salmonella typhimurium; assay: Antimicrobial activity against Salmonella enterica serovar Typhimurium CS9 with GyrA S83F, D87N, ParC S80I mutation
# Summary of the method: (§1)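 MICs measured by broth microdilution on the Sensititre automated system and interpreted by CLSI broth microdilution standards. Ciprofloxacin was also tested by agar dilution, widening the range to 0.0075–128 μg/ml. Quality control strains were E. coli ATCC 25922 and 35218, E. faecalis ATCC 29212, S. aureus ATCC 29213 and P. aeruginosa ATCC 27853.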
# [2] = system: Salmonella typhimurium; assay: Antimicrobial activity against Salmonella enterica serovar Typhimurium S21-3 with GyrA S83F, ParC S80I mutation; summary of the method: as §1
# [3] = system: Salmonella typhimurium; assay: Antimicrobial activity against Salmonella enterica serovar Typhimurium CS3 tolC::Kan with GyrA S83F, D87N, parC S80I mutation; summary of the method: as §1
# [4] = system: Salmonella typhimurium; assay: Antimicrobial activity against Salmonella enterica serovar Typhimurium CS3 with GyrA S83F, D87N, ParC S80I mutation; summary of the method: as §1
# [5] = system: Salmonella typhimurium; assay: Antimicrobial activity against Salmonella enterica serovar Typhimurium S21-4 with GyrA S83F, ParC S80I mutation; summary of the method: as §1
# [6] = system: Salmonella typhimurium; assay: Antimicrobial activity against Salmonella enterica serovar Typhimurium CHS18 gyrA+ with GyrA S38F mutation; summary of the method: as §1
# [7] = system: Salmonella typhimurium; assay: Antimicrobial activity against Salmonella enterica serovar Typhimurium CS3 gyrA+ with GyrA S83F, D87N, ParC S80I mutation; summary of the method: as §1
# [8] = system: Salmonella typhimurium; assay: Antimicrobial activity against Salmonella enterica serovar Typhimurium CS1 gyrA+ with GyrA S83F, D87N, ParC S80I mutation; summary of the method: as §1
# [9] = system: Salmonella typhimurium; assay: Antimicrobial activity against Salmonella enterica serovar Typhimurium S21-4 tolC::Kan with GyrA S83F, ParC S80I mutation; summary of the method: as §1
# [10] = system: Salmonella typhimurium; assay: Antimicrobial activity against Salmonella enterica serovar Typhimurium CS3 acrAB::Kan with GyrA S83F, D87N, ParC S80I mutation; summary of the method: as §1
# [11] = system: Salmonella typhimurium; assay: Antimicrobial activity against Salmonella enterica serovar Typhimurium S21 gyrA+; summary of the method: as §1
# [12] = system: Salmonella typhimurium; assay: Antimicrobial activity against Salmonella enterica serovar Typhimurium CHS14 with GyrA D87G mutation; summary of the method: as §1
# [13] = system: Salmonella typhimurium; assay: Antimicrobial activity against Salmonella enterica serovar Typhimurium CS9 gyrA+ with GyrA S83F, D87N, ParC S80I mutation; summary of the method: as §1
# [14] = system: Salmonella typhimurium; assay: Antimicrobial activity against Salmonella enterica serovar Typhimurium S21-2 acrAB::Kan with GyrA S83F, ParC S80I mutation; summary of the method: as §1
# [15] = system: Salmonella typhimurium; assay: Antimicrobial activity against Salmonella enterica serovar Typhimurium CHS38 with GyrA D87G mutation; summary of the method: as §1
# [16] = system: Salmonella typhimurium; assay: Antimicrobial activity against Salmonella enterica serovar Typhimurium CHS38 gyrA+ with GyrA D87G mutation; summary of the method: as §1
# [17] = system: Salmonella typhimurium; assay: Antimicrobial activity against Salmonella enterica serovar Typhimurium CS1 tolC::Kan with GyrA S83F, D87N, ParC S80I mutation; summary of the method: as §1
# [18] = system: Salmonella typhimurium; assay: Antimicrobial activity against Salmonella enterica serovar Typhimurium S21-3 acrAB::Kan with GyrA S83F, ParC S80I mutation; summary of the method: as §1
# [19] = system: Salmonella typhimurium; assay: Antimicrobial activity against Salmonella enterica serovar Typhimurium S21-4 gyrA+ with ParC S80I mutation; summary of the method: as §1
# [20] = system: Salmonella typhimurium; assay: Antimicrobial activity against Salmonella enterica serovar Typhimurium CHS18 tolC::Kan with GyrA S38F mutation; summary of the method: as §1
# [21] = system: Salmonella typhimurium; assay: Antimicrobial activity against Salmonella enterica serovar Typhimurium CHS14 tolC::Kan with GyrA D87G mutant; summary of the method: as §1
# [22] = system: Salmonella typhimurium; assay: Antimicrobial activity against Salmonella enterica serovar Typhimurium CHS14 gyrA+ with GyrA D87G mutation; summary of the method: as §1
# [23] = system: Salmonella typhimurium; assay: Antimicrobial activity against Salmonella enterica serovar Typhimurium S21-3 gyrA+ with ParC S80I mutation; summary of the method: as §1
# [24] = system: Salmonella typhimurium; assay: Antimicrobial activity against Salmonella enterica serovar Typhimurium S21-1 tolC::Kan with GyrA S83F mutation; summary of the method: as §1
# [25] = system: Salmonella typhimurium; assay: Antimicrobial activity against Salmonella enterica serovar Typhimurium CS1 acrAB::Kan with GyrA S83F, D87N, ParC S80I mutation; summary of the method: as §1
# [26] = system: Salmonella typhimurium; assay: Antimicrobial activity against Salmonella enterica serovar Typhimurium CS9 acrAB::Kan with GyrA S83F, D87N, ParC S80I mutation; summary of the method: as §1
# [27] = system: Salmonella typhimurium; assay: Antimicrobial activity against Salmonella enterica serovar Typhimurium S21-3 tolC::Kan with GyrA S83F, ParC S80I mutation; summary of the method: as §1
# [28] = system: Salmonella typhimurium; assay: Antimicrobial activity against Salmonella enterica serovar Typhimurium CHS38 tolC::Kan with GyrA D87G mutation; summary of the method: as §1
# [29] = system: Salmonella typhimurium; assay: Antimicrobial activity against Salmonella enterica serovar Typhimurium GyrA S21-1 acrAB::Kan with GyrA S83F mutation; summary of the method: as §1
# [30] = system: Salmonella typhimurium; assay: Antimicrobial activity against Salmonella enterica serovar Typhimurium CS1 with GyrA S83F, D87N, ParC S80I mutation; summary of the method: as §1
# [31] = system: Salmonella typhimurium; assay: Antimicrobial activity against Salmonella enterica serovar Typhimurium S21; summary of the method: as §1
# [32] = system: Salmonella typhimurium; assay: Antimicrobial activity against Salmonella enterica serovar Typhimurium CHS38 acrAB::Kan with GyrA D87G mutation; summary of the method: as §1
# [33] = system: Salmonella typhimurium; assay: Antimicrobial activity against Salmonella enterica serovar Typhimurium CS9 tolC::Kan with GyrA S83F, D87N, ParC S80I mutation; summary of the method: as §1
# [34] = system: Salmonella typhimurium; assay: Antimicrobial activity against Salmonella enterica serovar Typhimurium S21-1 gyrA+; summary of the method: as §1
# [35] = system: Salmonella typhimurium; assay: Antimicrobial activity against Salmonella enterica serovar Typhimurium S21-2 tolC::Kan with GyrA S83F, ParC S80I mutation; summary of the method: as §1
# [36] = system: Salmonella typhimurium; assay: Antimicrobial activity against Salmonella enterica serovar Typhimurium CHS18 acrAB::Kan with GyrA S38F mutation; summary of the method: as §1
# [37] = system: Salmonella typhimurium; assay: Antimicrobial activity against Salmonella enterica serovar Typhimurium S21-2 with GyrA S83F, ParC S80I mutation; summary of the method: as §1
# [38] = system: Salmonella typhimurium; assay: Antimicrobial activity against Salmonella enterica serovar Typhimurium S21 tolC::Kan
# Summary of the method: (§2)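 MICs by automated broth microdilution panels, interpreted to CLSI broth microdilution standards. Ciprofloxacin additionally tested by agar dilution across 0.0075 to 128 μg/ml. Quality control strains: E. coli ATCC 25922 and 35218, Enterococcus faecalis ATCC 29212, S. aureus ATCC 29213, P. aeruginosa ATCC 27853. Test strains are kanamycin-marked deletion mutants of ground-beef isolate S21.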
# [39] = system: Salmonella typhimurium; assay: Antimicrobial activity against Salmonella enterica serovar Typhimurium CHS14 acrAB::Kan with GyrA D87G mutation; summary of the method: as §1
# [40] = system: Salmonella typhimurium; assay: Antimicrobial activity against Salmonella enterica serovar Typhimurium CHS18 with GyrA S38F mutation; summary of the method: as §1
# [41] = system: Salmonella typhimurium; assay: Antimicrobial activity against Salmonella enterica serovar Typhimurium S21-1 GyrA S83F mutant; summary of the method: as §1
# [42] = system: Salmonella typhimurium; assay: Antimicrobial activity against Salmonella enterica serovar Typhimurium S21 acrAB::Kan; summary of the method: as §2
# [43] = system: Salmonella typhimurium; assay: Antimicrobial activity against Salmonella enterica serovar Typhimurium S21-2 gyrA+ with ParC S80I mutation; summary of the method: as §1
# [44] = system: Salmonella typhimurium; assay: Antimicrobial activity against Salmonella enterica serovar Typhimurium S21-4 acrAB::Kan with GyrA S83F, ParC S80I mutation; summary of the method: as §1
smiles,measurement,setting,value
C[C@H]1COc2c(N3CCN(C)CC3)c(F)cc3c(=O)c(C(=O)O)cn1c23.C[C@H]1COc2c(N3CCN(C)CC3)c(F)cc3c(=O)c(C(=O)O)cn1c23.O [LEVOFLOXACIN],MIC,[1],8 µg/mL
same,MIC,[2],> 16 µg/mL
same,MIC,[3],1 µg/mL
same,MIC,[4],8 µg/mL
same,MIC,[5],> 16 µg/mL
same,MIC,[6],0.06 µg/mL
same,MIC,[7],0.06 µg/mL
same,MIC,[8],0.06 µg/mL
same,MIC,[9],0.25 µg/mL
same,MIC,[10],2 µg/mL
same,MIC,[11],0.03 µg/mL
same,MIC,[12],0.25 µg/mL
same,MIC,[13],0.06 µg/mL
same,MIC,[14],0.12 µg/mL
same,MIC,[15],0.12 µg/mL
same,MIC,[16],< 0.015 µg/mL
same,MIC,[17],1 µg/mL
same,MIC,[18],0.12 µg/mL
same,MIC,[19],2 µg/mL
same,MIC,[20],0.03 µg/mL
same,MIC,[21],< 0.015 µg/mL
same,MIC,[22],0.06 µg/mL
same,MIC,[23],1 µg/mL
same,MIC,[24],0.06 µg/mL
same,MIC,[25],2 µg/mL
same,MIC,[26],2 µg/mL
same,MIC,[27],0.12 µg/mL
same,MIC,[28],< 0.015 µg/mL
same,MIC,[29],0.06 µg/mL
same,MIC,[30],8 µg/mL
same,MIC,[31],0.03 µg/mL
same,MIC,[32],0.03 µg/mL
same,MIC,[33],1 µg/mL
same,MIC,[34],0.03 µg/mL
same,MIC,[35],0.06 µg/mL
same,MIC,[36],0.03 µg/mL
same,MIC,[37],1 µg/mL
same,MIC,[38],< 0.015 µg/mL
same,MIC,[39],0.03 µg/mL
same,MIC,[40],0.25 µg/mL
same,MIC,[41],0.5 µg/mL
same,MIC,[42],< 0.015 µg/mL
same,MIC,[43],0.25 µg/mL
same,MIC,[44],0.25 µg/mL
CCn1cc(C(=O)O)c(=O)c2ccc(C)nc21 [NALIDIXIC ACID],MIC,[1],> 256 µg/mL
same,MIC,[2],> 256 µg/mL
same,MIC,[3],256 µg/mL
same,MIC,[4],> 256 µg/mL
same,MIC,[5],> 256 µg/mL
same,MIC,[6],32 µg/mL
same,MIC,[7],4 µg/mL
same,MIC,[8],4 µg/mL
same,MIC,[9],> 256 µg/mL
same,MIC,[10],> 256 µg/mL
same,MIC,[11],4 µg/mL
same,MIC,[12],128 µg/mL
same,MIC,[13],4 µg/mL
same,MIC,[14],64 µg/mL
same,MIC,[15],32 µg/mL
same,MIC,[16],8 µg/mL
same,MIC,[17],256 µg/mL
same,MIC,[18],64 µg/mL
same,MIC,[19],> 256 µg/mL
same,MIC,[20],32 µg/mL
same,MIC,[21],16 µg/mL
same,MIC,[22],4 µg/mL
same,MIC,[23],> 256 µg/mL
same,MIC,[24],32 µg/mL
same,MIC,[25],> 256 µg/mL
same,MIC,[26],> 256 µg/mL
same,MIC,[27],32 µg/mL
same,MIC,[28],0.5 µg/mL
same,MIC,[29],32 µg/mL
same,MIC,[30],> 256 µg/mL
same,MIC,[31],4 µg/mL
same,MIC,[32],1 µg/mL
same,MIC,[33],256 µg/mL
same,MIC,[34],4 µg/mL
same,MIC,[35],64 µg/mL
same,MIC,[36],16 µg/mL
same,MIC,[37],> 256 µg/mL
same,MIC,[38],1 µg/mL
same,MIC,[39],8 µg/mL
same,MIC,[40],256 µg/mL
same,MIC,[41],256 µg/mL
same,MIC,[42],1 µg/mL
same,MIC,[43],64 µg/mL
same,MIC,[44],> 256 µg/mL
